Results: ChEMBL document CHEMBL1146361, “Studies on acyclic pyrimidines as inhibitors of mycobacteria” (Bioorg Med Chem, 2007)
The source made the active and inactive calls. The rule behind the calls is not given here.

What follows are compounds tested on Enterococcus faecalis (assay: Antibacterial activity against Enterococcus faecalis up to 100 ug/ml after 16 to 20 hrs by broth microdilution method). Settings: not given.
Format: functional, organism-based
For `C=Cc1cn(COCCO)c(=O)[nH]c1=O`, the Activity was “inactive”.
For `C=Cc1cn(COC(CO)CO)c(=O)[nH]c1=O`, the Activity was “inactive”.
`O=c1[nH]c(=O)n(COCCO)cc1Cl` was tested, and the Activity was “inactive”.
For `C=C(N=[N+]=[N-])c1cn(COC(CO)CO)c(=O)[nH]c1=O`, the Activity was “inactive”.
With `[N-]=[N+]=NC(CI)c1cn(COC(CO)CO)c(=O)[nH]c1=O` (stereo not given) the Activity was “inactive”.

What follows are compounds tested on Escherichia coli (assay: Antibacterial activity against Escherichia coli up to 100 ug/ml after 16 to 20 hrs by broth microdilution method). Settings: not given.
Format: functional, organism-based
For `C=Cc1cn(COCCO)c(=O)[nH]c1=O`, the Activity was “inactive”.
In the case of `C=Cc1cn(COC(CO)CO)c(=O)[nH]c1=O`, the Activity is reported as “inactive”.
With `O=c1[nH]c(=O)n(COCCO)cc1Cl` the Activity was “inactive”.
For `C=C(N=[N+]=[N-])c1cn(COC(CO)CO)c(=O)[nH]c1=O`, the Activity was “inactive”.
With `[N-]=[N+]=NC(CI)c1cn(COC(CO)CO)c(=O)[nH]c1=O` (stereo not given) the Activity was “inactive”.

Each compound was assayed on Mycobacterium tuberculosis (assay: Antimycobacterial activity against Mycobacterium tuberculosis H37Ra by MABA). Settings: not given.
Format: functional
Design: concentration or dose not given beside the values
In short: (§1)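 Compounds in DMSO (100× highest final concentration), diluted in 7H9GC; tested at 100, 50, 10 and 1 µg/mL in triplicate, three experiments. Frozen inoculum diluted in 7H9GC. Read visually and spectrophotometrically. […], mean given. Visual MIC = lowest concentration preventing blue-to-pink change.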
`C=Cc1cn(COCCO)c(=O)[nH]c1=O` was tested, and the Inhibition was 0%.
`C=Cc1cn(COC(CO)CO)c(=O)[nH]c1=O` showed an Inhibition of 0%.
In the case of `O=c1[nH]c(=O)n(COCCO)cc1Cl`, the Inhibition is reported as 0%.
`C=C(N=[N+]=[N-])c1cn(COC(CO)CO)c(=O)[nH]c1=O` gave an Inhibition of 0%.
Work on `[N-]=[N+]=NC(CI)c1cn(COC(CO)CO)c(=O)[nH]c1=O` (stereo not given) yielded an Inhibition of 0%.

What follows are compounds tested on Staphylococcus epidermidis (assay: Antibacterial activity against Staphylococcus epidermidis up to 100 ug/ml after 16 to 20 hrs by broth microdilution method). Settings: not given.
Format: functional, organism-based
`C=Cc1cn(COCCO)c(=O)[nH]c1=O` was tested, and the Activity was “inactive”.
In the case of `C=Cc1cn(COC(CO)CO)c(=O)[nH]c1=O`, the Activity is reported as “inactive”.
With `O=c1[nH]c(=O)n(COCCO)cc1Cl` the Activity was “inactive”.
In the case of `C=C(N=[N+]=[N-])c1cn(COC(CO)CO)c(=O)[nH]c1=O`, the Activity is reported as “inactive”.
`[N-]=[N+]=NC(CI)c1cn(COC(CO)CO)c(=O)[nH]c1=O` (stereo not given) was tested, and the Activity was “inactive”.

Each compound was assayed on Mycobacterium avium (assay: Antimycobacterial activity against Mycobacterium avium ATCC 25291). Settings: not given.
Format: functional
Design: concentration or dose not given beside the values
In short: as §1
With `C=Cc1cn(COCCO)c(=O)[nH]c1=O` the Inhibition was 0%.
`C=Cc1cn(COC(CO)CO)c(=O)[nH]c1=O` showed an Inhibition of 0%.
With `O=c1[nH]c(=O)n(COCCO)cc1Cl` the Inhibition was 0%.
`C=C(N=[N+]=[N-])c1cn(COC(CO)CO)c(=O)[nH]c1=O` showed an Inhibition of 0%.
`[N-]=[N+]=NC(CI)c1cn(COC(CO)CO)c(=O)[nH]c1=O` (stereo not given) was tested, and the Inhibition was 0%.

The compounds below were run on Proteus vulgaris (assay: Antibacterial activity against Proteus vulgaris up to 100 ug/ml after 16 to 20 hrs by broth microdilution method). Settings: not given.
Format: functional, organism-based
With `C=Cc1cn(COCCO)c(=O)[nH]c1=O` the Activity was “inactive”.
In the case of `C=Cc1cn(COC(CO)CO)c(=O)[nH]c1=O`, the Activity is reported as “inactive”.
With `O=c1[nH]c(=O)n(COCCO)cc1Cl` the Activity was “inactive”.
With `C=C(N=[N+]=[N-])c1cn(COC(CO)CO)c(=O)[nH]c1=O` the Activity was “inactive”.
With `[N-]=[N+]=NC(CI)c1cn(COC(CO)CO)c(=O)[nH]c1=O` (stereo not given) the Activity was “inactive”.

These compounds were tested on Pseudomonas aeruginosa (assay: Antibacterial activity against Pseudomonas aeruginosa up to 100 ug/ml after 16 to 20 hrs by broth microdilution method). Settings: not given.
Format: functional, organism-based
For `C=Cc1cn(COCCO)c(=O)[nH]c1=O`, the Activity was “inactive”.
`C=Cc1cn(COC(CO)CO)c(=O)[nH]c1=O` was tested, and the Activity was “inactive”.
For `O=c1[nH]c(=O)n(COCCO)cc1Cl`, the Activity was “inactive”.
For `C=C(N=[N+]=[N-])c1cn(COC(CO)CO)c(=O)[nH]c1=O`, the Activity was “inactive”.
For `[N-]=[N+]=NC(CI)c1cn(COC(CO)CO)c(=O)[nH]c1=O` (stereo not given), the Activity was “inactive”.

Each compound was assayed on Salmonella typhimurium (assay: Antibacterial activity against Salmonella Typhimurium up to 100 ug/ml after 16 to 20 hrs by broth microdilution method). Settings: Salmonella enterica subsp. enterica serovar Typhimurium.
Format: functional, organism-based
`C=Cc1cn(COCCO)c(=O)[nH]c1=O` was tested, and the Activity was “inactive”.
With `C=Cc1cn(COC(CO)CO)c(=O)[nH]c1=O` the Activity was “inactive”.
For `O=c1[nH]c(=O)n(COCCO)cc1Cl`, the Activity was “inactive”.
With `C=C(N=[N+]=[N-])c1cn(COC(CO)CO)c(=O)[nH]c1=O` the Activity was “inactive”.
In the case of `[N-]=[N+]=NC(CI)c1cn(COC(CO)CO)c(=O)[nH]c1=O` (stereo not given), the Activity is reported as “inactive”.

What follows are compounds tested on Streptococcus pneumoniae (assay: Antibacterial activity against Streptococcus pneumoniae up to 100 ug/ml after 16 to 20 hrs by broth microdilution method). Settings: not given.
Format: functional, organism-based
In the case of `C=Cc1cn(COCCO)c(=O)[nH]c1=O`, the Activity is reported as “inactive”.
`C=Cc1cn(COC(CO)CO)c(=O)[nH]c1=O` was tested, and the Activity was “inactive”.
In the case of `O=c1[nH]c(=O)n(COCCO)cc1Cl`, the Activity is reported as “inactive”.
In the case of `C=C(N=[N+]=[N-])c1cn(COC(CO)CO)c(=O)[nH]c1=O`, the Activity is reported as “inactive”.
`[N-]=[N+]=NC(CI)c1cn(COC(CO)CO)c(=O)[nH]c1=O` (stereo not given) was tested, and the Activity was “inactive”.

Each compound was assayed on Staphylococcus aureus (assay: Antibacterial activity against Staphylococcus aureus up to 100 ug/ml after 16 to 20 hrs by broth microdilution method). Settings: not given.
Format: functional, organism-based
For `C=Cc1cn(COCCO)c(=O)[nH]c1=O`, the Activity was “inactive”.
In the case of `C=Cc1cn(COC(CO)CO)c(=O)[nH]c1=O`, the Activity is reported as “inactive”.
With `O=c1[nH]c(=O)n(COCCO)cc1Cl` the Activity was “inactive”.
`C=C(N=[N+]=[N-])c1cn(COC(CO)CO)c(=O)[nH]c1=O` was tested, and the Activity was “inactive”.
In the case of `[N-]=[N+]=NC(CI)c1cn(COC(CO)CO)c(=O)[nH]c1=O` (stereo not given), the Activity is reported as “inactive”.

The compounds below were run on Bacillus subtilis (assay: Antibacterial activity against Bacillus subtilis up to 100 ug/ml after 16 to 20 hrs by broth microdilution method). Settings: not given.
Format: functional, organism-based
In the case of `C=Cc1cn(COCCO)c(=O)[nH]c1=O`, the Activity is reported as “inactive”.
With `C=Cc1cn(COC(CO)CO)c(=O)[nH]c1=O` the Activity was “inactive”.
With `O=c1[nH]c(=O)n(COCCO)cc1Cl` the Activity was “inactive”.
`C=C(N=[N+]=[N-])c1cn(COC(CO)CO)c(=O)[nH]c1=O` was tested, and the Activity was “inactive”.
With `[N-]=[N+]=NC(CI)c1cn(COC(CO)CO)c(=O)[nH]c1=O` (stereo not given) the Activity was “inactive”.
